Laboratory results reported in ChEMBL document CHEMBL1126849, “Synthesis of A-ring fluorinated derivatives of (17 alpha,20E/Z)-[125I]iodovinylestradiols: effect on receptor binding and receptor-mediated target tissue uptake” (J Med Chem, 1993).

How the values were obtained:
[1] = target: Estrogen receptor (Mus musculus) (UniProt O08537+P19785); assay: Relative binding affinity (RBA) against murine cytoplasmic estrogen receptor incubated at 0-4 degree Celsius for 18 hours; assay type: protein assay
Estrogen receptor (Mus musculus), sequence (O08537 whole entry, looked up): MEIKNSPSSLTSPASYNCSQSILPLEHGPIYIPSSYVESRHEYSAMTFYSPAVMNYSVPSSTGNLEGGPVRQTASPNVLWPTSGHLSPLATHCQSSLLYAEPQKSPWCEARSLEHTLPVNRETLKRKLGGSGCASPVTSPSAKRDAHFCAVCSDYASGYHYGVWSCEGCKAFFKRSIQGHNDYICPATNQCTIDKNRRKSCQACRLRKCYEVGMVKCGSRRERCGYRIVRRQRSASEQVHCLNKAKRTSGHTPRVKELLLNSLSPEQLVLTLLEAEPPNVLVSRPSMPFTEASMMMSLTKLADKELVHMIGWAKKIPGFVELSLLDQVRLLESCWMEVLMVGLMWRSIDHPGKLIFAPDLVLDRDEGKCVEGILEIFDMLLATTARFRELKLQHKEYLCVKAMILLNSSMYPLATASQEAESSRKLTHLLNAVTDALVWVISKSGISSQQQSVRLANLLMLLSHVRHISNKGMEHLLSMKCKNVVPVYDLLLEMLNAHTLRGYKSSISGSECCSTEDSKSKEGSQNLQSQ
Estrogen receptor (Mus musculus), sequence (P19785 whole entry, looked up): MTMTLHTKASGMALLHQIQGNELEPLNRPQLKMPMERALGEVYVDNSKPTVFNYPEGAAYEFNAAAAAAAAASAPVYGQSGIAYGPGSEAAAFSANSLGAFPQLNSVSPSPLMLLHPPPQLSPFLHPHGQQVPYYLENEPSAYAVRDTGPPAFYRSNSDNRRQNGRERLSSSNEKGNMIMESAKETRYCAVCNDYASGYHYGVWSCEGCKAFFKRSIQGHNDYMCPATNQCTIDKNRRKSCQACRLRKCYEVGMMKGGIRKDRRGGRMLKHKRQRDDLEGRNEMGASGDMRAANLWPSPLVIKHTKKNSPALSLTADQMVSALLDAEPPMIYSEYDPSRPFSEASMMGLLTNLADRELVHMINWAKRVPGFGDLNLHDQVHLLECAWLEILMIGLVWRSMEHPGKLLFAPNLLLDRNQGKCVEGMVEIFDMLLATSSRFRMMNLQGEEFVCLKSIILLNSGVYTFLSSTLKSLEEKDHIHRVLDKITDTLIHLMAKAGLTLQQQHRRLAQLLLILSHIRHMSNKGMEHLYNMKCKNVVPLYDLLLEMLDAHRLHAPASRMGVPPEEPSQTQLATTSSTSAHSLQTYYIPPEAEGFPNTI
How it was run: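 Competitive binding on murine uterine cytoplasmic extract with 20 nM [3H]estradiol and competitor steroids at 2 nM–20 μM, incubated 18 h at 0–4 °C. RBA = 100 × ratio of […] concentration giving 50% competition for specific binding. Mean of three experiments with SD.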

Rattus norvegicus [2] = assay: Biodistribution in uterus / spleen, muscle, lungs of immature female rat after 12 hour administration of 3 micro Ci (111 kBq) in the absence of 60 microg estradiol; assay type: ADME, organism-based; details: in vivo
How it was run: (§1)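 Immature female Long Evans rats (21–24 days, 45–70 g), 3–5 per group, unanesthetized in retention cages, given 3 μCi (111 kBq) 125I-labeled steroid by lateral tail vein. Vehicle: ethanol diluted with saline containing 1% Tween-80, final ethanol 9%. +E2 group co-injected 60 μg unlabeled estradiol (1 h only). Killed under ether; tissues KCl-washed, weighed, gamma-counted. Output: %ID/g (mean, SE) and uterus to blood or nontarget (muscle, spleen, lungs) ratios.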

Rattus norvegicus [3] = assay: Biodistribution in uterus of immature female rat after 3 hour administration of 3 micro Ci (111 kBq) in the absence of 60 microg estradiol; assay type: ADME, organism-based; details: in vivo; how it was run: as §1
Rattus norvegicus [4] = assay: Biodistribution in uterus / spleen, muscle, lungs of immature female rat after 1 hr administration of 3 micro Ci (111 kBq) in the presence of (+E2); assay type: ADME, organism-based; details: in vivo
How it was run: (§2)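 Same in vivo procedure: immature female Long Evans rats (21–24 days), three to five per group, 3 μCi (111 kBq) tracer i.v. via tail vein in 9% ethanol/saline/1% Tween-80, ± 60 μg estradiol co-injected at 1 h. Uterus %ID/g (gamma counting) divided by blood, or by nontarget organ (muscle, spleen, lungs), %ID/g to give ratios.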

Rattus norvegicus [5] = assay: Biodistribution in lungs of immature female rat after 5 hour administration of 3 micro Ci (111 kBq) in the absence of 60 microg estradiol; assay type: ADME, organism-based, Lung; details: in vivo
How it was run: (§3)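 Immature female Long Evans rats (21–24 days, 45–70 g), three to five per group, given 125I-labeled steroid (3 μCi, 111 kBq) by lateral tail vein without anesthesia. Vehicle: ethanol diluted in saline with 1% Tween-80, final ethanol 9%, 0.22 μm filtered. +E2 groups received 60 μg unlabeled estradiol co-injected. Killed under ether at set times; tissues KCl-washed, blotted, weighed, gamma counted; %ID/g, mean with SE.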

Rattus norvegicus [6] = assay: Biodistribution in spleen of immature female rat after 1 hr administration of 3 micro Ci (111 kBq) in the presence of (+E2); assay type: ADME, organism-based; details: in vivo; how it was run: as §3
Rattus norvegicus [7] = assay: Biodistribution in uterus / blood of immature female rat after 5 hour administration of 3 micro Ci (111 kBq) in the absence of 60 microg estradiol; assay type: ADME, organism-based; details: in vivo; how it was run: as §2
Rattus norvegicus [8] = assay: Biodistribution in spleen of immature female rat after 5 hour administration of 3 micro Ci (111 kBq) in the absence of 60 microg estradiol; assay type: ADME, organism-based; details: in vivo; how it was run: as §3
Rattus norvegicus [9] = assay: Biodistribution in uterus / blood of immature female rat after 1 hr administration of 3 micro Ci (111 kBq) in the absence of 60 microg estradiol; assay type: ADME, organism-based; details: in vivo; how it was run: as §2
Rattus norvegicus [10] = assay: Biodistribution in fat of immature female rat after 1 hr administration of 3 micro Ci (111 kBq) in the absence of 60 microg estradiol; assay type: ADME, organism-based, Adipose tissue; details: in vivo
How it was run: (§4)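 Immature female Long Evans rats (21–24 days, 45–70 g), unanesthetized in retention cages, given 3 µCi (111 kBq) 125I-labeled steroid i.v. via lateral tail vein. Vehicle was ethanol diluted in saline containing 1% Tween-80, giving 9% ethanol final. The blocking group received 60 µg unlabeled estradiol co-injected. Rats were killed under ether by axillary bleeding, and tissues were KCl-washed and gamma-counted. Data are %ID/g, mean ± SE, n=3–5.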

Rattus norvegicus [11] = assay: Biodistribution in lungs of immature female rat after 12 hour administration of 3 micro Ci (111 kBq) in the absence of 60 microg estradiol; assay type: ADME, organism-based, Lung; details: in vivo; how it was run: as §3
Rattus norvegicus [12] = assay: Biodistribution in lungs of immature female rat after 3 hour administration of 3 micro Ci (111 kBq) in the absence of 60 microg estradiol; assay type: ADME, organism-based, Lung; details: in vivo; how it was run: as §3
Rattus norvegicus [13] = assay: Biodistribution in uterus of immature female rat after 1 hr administration of 3 micro Ci (111 kBq) in the presence of (+E2); assay type: ADME, organism-based; details: in vivo; how it was run: as §1
Rattus norvegicus [14] = assay: Biodistribution in thyroid of immature female rat after 12 hour administration of 3 micro Ci (111 kBq) in the absence of 60 microg estradiol; assay type: ADME, organism-based, Thyroid gland; details: in vivo; how it was run: as §3
Rattus norvegicus [15] = assay: Biodistribution in kidney of immature female rat after 5 hour administration of 3 micro Ci (111 kBq) in the absence of 60 microg estradiol; assay type: ADME, organism-based; details: in vivo; how it was run: as §4
Rattus norvegicus [16] = assay: Biodistribution in fat of immature female rat after 1 hr administration of 3 micro Ci (111 kBq) in the presence of (+E2); assay type: ADME, organism-based, Adipose tissue; details: in vivo; how it was run: as §4
Rattus norvegicus [17] = assay: Biodistribution in uterus / blood of immature female rat after 1 hr administration of 3 micro Ci (111 kBq) in the presence of (+E2); assay type: ADME, organism-based; details: in vivo; how it was run: as §2
Rattus norvegicus [18] = assay: Biodistribution in blood of immature female rat after 1 hr administration of 3 micro Ci (111 kBq) in the presence of (+E2); assay type: ADME, organism-based; details: in vivo; how it was run: as §4
Rattus norvegicus [19] = assay: Biodistribution in fat of immature female rat after 3 hour administration of 3 micro Ci (111 kBq) in the absence of 60 microg estradiol; assay type: ADME, organism-based, Adipose tissue; details: in vivo; how it was run: as §4
Rattus norvegicus [20] = assay: Biodistribution in muscle of immature female rat after 3 hour administration of 3 micro Ci (111 kBq) in the absence of 60 microg estradiol; assay type: ADME, organism-based, Muscle tissue; details: in vivo; how it was run: as §3
Rattus norvegicus [21] = assay: Biodistribution in thyroid of immature female rat after 1 hr administration of 3 micro Ci (111 kBq) in the absence of 60 microg estradiol; assay type: ADME, organism-based, Thyroid gland; details: in vivo; how it was run: as §3
Rattus norvegicus [22] = assay: Biodistribution in uterus of immature female rat after 12 hour administration of 3 micro Ci (111 kBq) in the absence of 60 microg estradiol; assay type: ADME, organism-based; details: in vivo; how it was run: as §1
Rattus norvegicus [23] = assay: Biodistribution in fat of immature female rat after 12 hour administration of 3 micro Ci (111 kBq) in the absence of 60 microg estradiol; assay type: ADME, organism-based, Adipose tissue; details: in vivo; how it was run: as §4
Rattus norvegicus [24] = assay: Biodistribution in spleen of immature female rat after 1 hr administration of 3 micro Ci (111 kBq) in the absence of 60 microg estradiol; assay type: ADME, organism-based; details: in vivo; how it was run: as §3
Rattus norvegicus [25] = assay: Biodistribution in uterus of immature female rat after 5 hour administration of 3 micro Ci (111 kBq) in the absence of 60 microg estradiol; assay type: ADME, organism-based; details: in vivo; how it was run: as §1
Rattus norvegicus [26] = assay: Biodistribution in uterus / blood of immature female rat after 3 hour administration of 3 micro Ci (111 kBq) in the absence of 60 microg estradiol; assay type: ADME, organism-based; details: in vivo; how it was run: as §2
Rattus norvegicus [27] = assay: Biodistribution in liver of immature female rat after 5 hour administration of 3 micro Ci (111 kBq) in the absence of 60 microg estradiol; assay type: ADME, organism-based; details: in vivo; how it was run: as §4
Rattus norvegicus [28] = assay: Biodistribution in liver of immature female rat after 1 hr administration of 3 micro Ci (111 kBq) in the presence of (+E2); assay type: ADME, organism-based; details: in vivo; how it was run: as §4
Rattus norvegicus [29] = assay: Biodistribution in thyroid of immature female rat after 3 hour administration of 3 micro Ci (111 kBq) in the absence of 60 microg estradiol; assay type: ADME, organism-based, Thyroid gland; details: in vivo; how it was run: as §3
Rattus norvegicus [30] = assay: Biodistribution in lungs of immature female rat after 1 hr administration of 3 micro Ci (111 kBq) in the presence of (+E2); assay type: ADME, organism-based, Lung; details: in vivo; how it was run: as §4

RBA [1] | uterus to nontarget tissue ratio (Rattus norvegicus [2]) [%] | ID/g (Rattus norvegicus [3]) [%] | uterus-to-nontarget tissue uptake ratio (Rattus norvegicus [4]) [%] | ID/g (Rattus norvegicus [5]) [%] | ID/g (Rattus norvegicus [6]) [%] | uterus to blood ratio (Rattus norvegicus [7]) [%] | ID/g (Rattus norvegicus [8]) [%] | uterus-to-blood ratio of %ID/g (Rattus norvegicus [9]) [%] | ID/g (Rattus norvegicus [10]) [%] | ID/g (Rattus norvegicus [11]) [%] | ID/g (Rattus norvegicus [12]) [%] | ID/g (Rattus norvegicus [13]) [%] | ID/g (Rattus norvegicus [14]) [%] | ID/g (Rattus norvegicus [15]) [%] | ID/g (Rattus norvegicus [16]) [%] | uterus/blood %ID/g ratio (Rattus norvegicus [17]) [%] | ID/g (Rattus norvegicus [18]) [%] | ID/g (Rattus norvegicus [19]) [%] | ID/g (Rattus norvegicus [20]) [%] | SMILES | also measured
27.9 |  |  |  |  |  |  |  |  |  |  |  |  |  |  |  |  |  |  |  | CO[C@H]1C[C@@]2(C)[C@@H](CC[C@@]2(O)/C=C\I)[C@@H]2CCc3cc(O)c(F)cc3[C@H]21 | 
36.8 | 17.02 | 4.11 | 0.88 | 0.48 | 0.69 | 10.01 | 0.57 | 8.35 | 1.3 | 0.24 | 0.46 | 0.5 | 898 | 0.67 | 1.39 | 1.16 | 0.45 | 1.42 | 0.28 | C[C@@H]1Cc2c(ccc(O)c2F)[C@H]2CC[C@@]3(C)[C@@H](CC[C@@]3(O)/C=C\I)[C@H]12 | ID/g (Rattus norvegicus [21]): 145%; ID/g (Rattus norvegicus [22]): 3.45%; ID/g (Rattus norvegicus [23]): 0.89%; ID/g (Rattus norvegicus [24]): 1.16%; ID/g (Rattus norvegicus [25]): 4.39%; uterus to blood %ID/g ratio (unitless) (Rattus norvegicus [26]): 10.6%; ID/g (Rattus norvegicus [27]): 1.36%; ID/g (Rattus norvegicus [28]): 1.54%; ID/g (Rattus norvegicus [29]): 304%; ID/g (Rattus norvegicus [30]): 0.67%
28.6 | 15.99 | 4.03 | 0.76 | 0.37 | 0.56 | 11.08 | 0.51 | 8.3 | 2.02 | 0.25 | 0.36 | 0.39 | 745 | 0.54 | 1.58 | 1.2 | 0.32 | 1.54 | 0.32 | C[C@@H]1Cc2cc(O)c(F)cc2[C@H]2CC[C@@]3(C)[C@@H](CC[C@@]3(O)/C=C\I)[C@H]12 | ID/g (Rattus norvegicus [21]): 205%; ID/g (Rattus norvegicus [22]): 3.84%; ID/g (Rattus norvegicus [23]): 0.84%; ID/g (Rattus norvegicus [24]): 1.12%; ID/g (Rattus norvegicus [25]): 3.4%; uterus to blood %ID/g ratio (unitless) (Rattus norvegicus [26]): 14.81%; ID/g (Rattus norvegicus [27]): 2.51%; ID/g (Rattus norvegicus [28]): 1.83%; ID/g (Rattus norvegicus [29]): 202%; ID/g (Rattus norvegicus [30]): 0.42%
